# Assay outcomes deposited in PubChem by several laboratories.
# Only some compounds are listed: those with a hit (about 3.8% of all), similar ones and a draw of the others.
# Hep lipid drop: inhibitors of hepatocyte lipid droplet formation, primary screen, imaging, high-throughput imaging, BODIPY stain; AML12 mouse hepatocytes, oleate lipid droplets; inhibition, % at 6.5 µM; actives 0.4% (n = 240,000);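 active means lipid droplet intensity inhibited by at least 50%, with more than 500 cells counted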
#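 Assay system: AML12 hepatocytes (mouse); Probe or stimulus: oleic acid at 100 µM to induce lipid droplet formation; Dosing: compound at 6.5 µM only; Schedule: compound with oleate, overnight; Detection: fluorescence imaging, 20x objective, two fields per well; Measure: % inhibition of lipid droplet signal.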
# RGS4 block: RGS4 inhibitors, primary screen, cell-based, HEK293 M3R inducible RGS4, calcium flux; Fluo-4 calcium flux; active compounds read high; triggered by carbachol at its EC20; B-score at 10 µM; actives 0.45% (n = 310,000); AID 463165, 2010; Regulator of G-protein signaling 4 (Homo sapiens), P49798;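 active means B-score, a plate-corrected calcium signal, over three deviations above library mean, with baseline fluorescence within five deviations of library mean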;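 further: RGS4 expression induced by doxycycline in cells with stable M3 receptor; B-score is computed from the integrated fluorescence ratio over baseline after carbachol; higher B-score means a larger calcium signal and so more RGS4 inhibition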
# Target sequence (P49798 whole entry, looked up): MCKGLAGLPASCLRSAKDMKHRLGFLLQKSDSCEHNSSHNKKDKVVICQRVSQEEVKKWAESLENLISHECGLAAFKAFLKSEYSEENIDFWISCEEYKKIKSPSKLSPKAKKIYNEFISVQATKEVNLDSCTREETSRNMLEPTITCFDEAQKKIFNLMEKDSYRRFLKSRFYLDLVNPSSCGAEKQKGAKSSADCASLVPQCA
# MrgX1 allo act: positive allosteric modulators of MrgX1, primary screen, HEK293 cells, Fluo-4 calcium flux. FDSS; active compounds read high. B-score at 10 µM. actives 0.63% (n = 310,000). Mas-related G-protein coupled receptor member X1 (Homo sapiens), Q96LB2;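 active means plate-corrected calcium response at least 3 library SD above typical, normal starting fluorescence, not activating the receptor alone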;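 further: compound read alongside a low EC10 to EC30 dose of BAM8-22 agonist; peak minus trough fluorescence over baseline measured at the second addition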
# Target sequence (Q96LB2 whole entry, looked up): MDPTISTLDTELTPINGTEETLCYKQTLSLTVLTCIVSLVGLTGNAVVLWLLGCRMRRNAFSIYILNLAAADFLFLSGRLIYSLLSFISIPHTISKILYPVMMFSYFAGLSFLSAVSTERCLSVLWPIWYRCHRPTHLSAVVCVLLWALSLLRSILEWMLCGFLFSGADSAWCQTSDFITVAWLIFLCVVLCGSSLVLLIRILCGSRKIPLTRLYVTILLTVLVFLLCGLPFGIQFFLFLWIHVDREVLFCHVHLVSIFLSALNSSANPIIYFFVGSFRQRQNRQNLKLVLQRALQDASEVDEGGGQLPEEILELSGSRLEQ
# MrgX1 antag: antagonists of human MrgX1 receptor, primary screen, HEK293 cells, Fluo-4 calcium flux | Mas-related G-protein coupled receptor member X1 (Homo sapiens), Q96LB2 | BAM8-22 antagonism; active compounds read low | B-score at 10 µM | actives 1.3% (n = 310,000);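 active means calcium-response B-score plate-corrected more than 3 library SD below zero, starting fluorescence within 5 deviations, no agonist response on first addition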;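 further: peak minus trough fluorescence over baseline after final BAM8-22 challenge near maximal dose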
# MrgX1 agonist: agonists of human MrgX1 receptor, primary screen, HEK293 cells, Fluo-4 calcium flux; Fluo-4 calcium fluorescence, agonist mode; active compounds read high; B-score at 10 µM; actives 0.44% (n = 310,000);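 active means calcium response B-score plate-corrected fluorescence ratio at least 3 library SD, with starting fluorescence B-score inside 5 SD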
#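 System – MrgX1-expressing HEK293 cells · Incubation – cells plated overnight, dye loaded 0.5 h 37 °C, 0.5 h room temperature · Technique – kinetic Fluo-4 NW fluorescence of intracellular calcium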
# RGS4 pot: RGS4 potentiators or activators, primary screen, cell-based, HEK293 M3R inducible RGS4, calcium flux. carbachol calcium flux Fluo4; active compounds read low. B-score at 10 µM. actives 0.92% (n = 310,000). AID 463111, 2010;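 active means B-score of the integrated calcium signal more than 4 SD below the library mean, with starting fluorescence not abnormally high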;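 further: negative B-score means reduced calcium response which marks RGS4 activation or potentiation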
#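 test system = HEK293 cells with stable M3R and inducible RGS4 | schedule = recording 10 s baseline at 1 Hz, 100 s post-agonist | technique = Fluo4-AM (2 µM) calcium-flux fluorescence, kinetic read | measure = Agonist-evoked peak-minus-minimum fluorescence over baseline, integrated ratio, B score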
# MrgX1 allo conf: MrgX1 positive allosteric modulators, duplicate retest, confirmation, HEK293 cells, Fluo-4 calcium flux | shares compounds with MrgX1 allo act | Fluo-4 calcium fluorescence, FDSS | activation (ratio percentage), % at 10 µM | actives 13% (n = 1,200);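 active means ratio at least 3 SD above the weak peptide control, stable starting fluorescence, no direct agonism earlier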;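 further: compound followed by low BAM8-22 agonist challenge near EC20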
# MrgX1 antag conf: MrgX1 receptor antagonists, duplicate retest, confirmation, HEK293 cells, Fluo-4 calcium flux | remaining BAM8-22 calcium response % of control (active compounds read low), % at 10 µM | shares compounds with MrgX1 antag | actives 19% (n = 2,300) | AID 602420, 2012 | BAM8-22 calcium flux; active compounds read low;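 active means remaining agonist calcium response no higher than 100% minus 3 SD of agonist-only control wells, with starting fluorescence near control levels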;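 further: agonist BAM8-22 given at a near maximal EC90 to ECmax level; peak minus minimum fluorescence divided by baseline after agonist addition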
# HEK293 Ca flux: nonspecific calcium signal in parental HEK293, confirmation, counter-screen for MrgX1 antagonist project, parental HEK293 cells, Fluo-4 calcium flux | fluorescence ratio F(max-min)/F0 at 10 µM | actives 2% (n = 4,000) | shares compounds with MrgX1 antag | Fluo-4 calcium fluorescence, FDSS;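 active means duplicate-averaged calcium fluorescence ratio at least three times the standard deviation of buffer wells, a nonspecific response in parental cells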
# HEK293 Ca counter: calcium response in parental HEK293 cells, primary screen, counter-screen for MrgX1 allosteric activator project, cell-based, Fluo-4 calcium flux, duplicate; shares compounds with MrgX1 antag; Fluo-4 fluorescence ratio; active compounds read high; fluorescence ratio F(max-min)/F0 at 10 µM; actives 0.4% (n = 4,000); AID 624114, 2012;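 active means calcium fluorescence ratio, averaged over duplicates, at least 3 SD of the buffer-well ratio, meaning a nonspecific response in receptor-free cells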;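 further: untransfected parental HEK293 lacking MrgX1 used as counterscreen for MrgX1 allosteric activators; fluorescence change taken during the second addition on a kinetic imager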
# HEK293 Ca cntr2: calcium response in parental HEK293 cells, primary screen, counter-screen for MrgX1 agonist project, cell-based, Fluo-4 calcium flux, duplicate, agonist mode | shares compounds with MrgX1 antag | Fluo-4 calcium fluorescence (FDSS); active compounds read high | fluorescence ratio F(max-min)/F0 at 10 µM | actives 8.7% (n = 4,000) | AID 624115, 2012;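 active means calcium fluorescence ratio at least three times the spread of buffer wells, meaning a non-specific response in parental cells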
# A number is an active result; i = inactive; ? = inconclusive; nt = not tested or not shown.
SMILES,Hep lipid drop,RGS4 block,MrgX1 allo act,MrgX1 antag,MrgX1 agonist,RGS4 pot,MrgX1 allo conf,HEK293 Ca flux,HEK293 Ca counter,HEK293 Ca cntr2,others
O=C(Nc1ccc(F)cc1F)c1ccco1,i,i,7.6,i,i,i,i,i,i,i,
Nc1ccc2c(c1)N1CCN=C1S2,nt,i,i,i,i,i,nt,nt,nt,nt,
Cc1c(NC(=O)c2cccc(-c3cc4ccccc4oc3=O)c2)cccc1-c1nc2ncccc2o1,i,i,i,i,i,i,nt,nt,nt,nt,
COc1ccc(/C=N/NC(=O)c2cccc(O)c2)cc1Cn1nc(C)c([N+](=O)[O-])c1C,i,i,i,i,i,i,nt,nt,nt,nt,
CC1CCCCC1Nc1nc2ccc(Cl)cc2n2cnnc12 (stereo not drawn),i,i,9.2,i,i,i,i,i,i,i,
CCc1ccc(S(=O)(=O)NC(=S)NC2CCCCC2)cc1,i,i,16,i,i,i,i,i,i,i,
COc1ccc(C(=O)c2cn[nH]c2-c2cc(C)ccc2O)cc1,i,i,i,-4.5,i,i,nt,i,i,i,MrgX1 antag conf=i
CC1(C(=O)N/N=C/c2c(F)c(F)c(F)c(F)c2F)CC1(Cl)Cl (stereo not drawn),nt,i,19.8,i,i,i,i,i,i,i,
COc1ccc(N2CCN(C(CNC(=O)C(C)C)c3ccc4c(c3)OCO4)CC2)cc1 (stereo not drawn),i,i,i,i,i,i,nt,nt,nt,nt,
Cc1ccc(S(=O)(=O)NC(C)CCc2ccccc2)cc1C(N)=O (stereo not drawn),i,i,i,i,i,i,nt,nt,nt,nt,
CCOc1ccc(S(=O)(=O)Nc2cc(Cl)ccc2O)cc1,i,i,i,-4.56,i,i,nt,i,i,i,MrgX1 antag conf=84.9%
Cc1cc(C)cc(-c2nnc(SCc3ccc(C(=O)O)cc3)o2)c1,i,i,7.41,i,i,i,i,i,i,i,
CN(C)C1C(=O)c2ccccc2C1=O,i,i,i,-5,i,i,nt,i,i,i,MrgX1 antag conf=i
CC(OC(=O)c1ccc(S(=O)(=O)NCc2ccco2)cc1)C(=O)Nc1ccc(Cl)cn1 (stereo not drawn),i,i,i,-6.54,i,i,nt,i,i,i,MrgX1 antag conf=i
COc1ccc2c(c1)C(C)=CC(C)(C)N2S(=O)(=O)c1ccc(Br)cc1,?,i,i,i,i,i,nt,nt,nt,nt,
O=C(Nc1ncccc1O)C1CCN(S(=O)(=O)c2ccc3ccccc3c2)CC1,nt,i,i,i,i,i,nt,nt,nt,nt,
C/C(N)=C(/C#N)C(=O)CSc1nc2ccccc2c(=O)n1-c1ccccc1C,i,i,i,i,i,i,nt,nt,nt,nt,
CNc1nc(Sc2cccc(C(F)(F)F)c2)cc(C(F)(F)F)n1,nt,i,10.3,i,i,i,i,i,i,i,
